Reference: ChEMBL document CHEMBL1921730, “The anti-malarial activity of bivalent imidazolium salts” (Bioorg Med Chem, 2011)
Activity calls are given as the source filed them. The rule behind the calls is not given here.

Key:
[1] = test system: CHO; experiment: Cytotoxicity against CHO cells after 48 hrs by MTT assay; format: cell-based; conditions: Cricetulus griseus
Method in brief: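 CHO cells grown in RPMI-1640 with 10% fetal calf serum, 25 mM HEPES and gentamicin, to 50% confluency, then given two-fold gradients from 10 mg/mL DMSO stocks; DMSO-only control. After 48 h, MTT (10 mg/mL) was added for 30 min, then DMSO; absorbance read at 650 nm. IC50 by non-linear regression of sigmoidal dose-response curves; four determinations, mean ± SEM.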

[2] = test system: Plasmodium falciparum; experiment: Antiplasmodial activity against Plasmodium falciparum assessed as inhibition of parasite LDH activity after 72 hrs; format: functional, organism-based
Method in brief: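 P. falciparum ItG grown in O+ human erythrocytes in RPMI-1640 with 10% human serum and 50 µM hypoxanthine. DMSO stocks (10 mg/mL) diluted two-fold serially; culture at 2% hematocrit and 2% parasitemia incubated 72 h at 37 °C under 95% N₂/3% CO₂/2% O₂. pLDH assay read at 595 nm after 1 h; IC50 by non-linear regression, mean ± SEM, n = 4; chloroquine positive control.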

[3] = Ratio of IC50 for CHO cells to IC50 for Plasmodium falciparum
[4] = test system: Plasmodium berghei; experiment: Antiplasmodial activity against Plasmodium berghei infected in BALB/c mouse assessed as delay in onset of parasitemia infused once daily for 3 days by Giemsa staining relative to control
[5] = test system: Plasmodium falciparum; experiment: Antiplasmodial activity against Plasmodium falciparum assessed as inhibition of parasite adherence to RBCs at 20 uM after 48 hrs by microscopic analysis; format: functional, organism-based
[6] = test system: Plasmodium falciparum; experiment: Antiplasmodial activity against Plasmodium falciparum 3D7 assessed as reduction in parasitemia at 83 nM measured between day 1 and day 2 relative to control; format: functional, organism-based
Method in brief: (§1)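 P. falciparum 3D7 cultures synchronized at mature stage on Percoll one day before the start. Set to 1% hematocrit and 2% parasitemia, treated with 40 nM or 83 nM compound, and sampled every 24 h for 4 days. Parasitemia counted on Giemsa-stained smears. Controls: uninfected RBCs, untreated cultures, sulfated β-cyclodextrin sodium salt and chloroquine.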

[7] = test system: Plasmodium falciparum; experiment: Antiplasmodial activity against Plasmodium falciparum 3D7 assessed as reduction in parasitemia at 40 nM measured between day 1 and day 2 relative to control; format: functional, organism-based; method in brief: as §1
[8] = test system: Plasmodium berghei; experiment: Antiplasmodial activity against Plasmodium berghei infected in BALB/c mouse assessed as delay in onset of parasitemia at 75 ug/day infused once daily for 3 days by Giemsa staining relative to control; format: functional, organism-based
Method in brief: (§2)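 Female Balb/c mice, 6–8 weeks old, infected with 10⁶ P. berghei on Day 0 and followed by Giemsa-stained blood films until parasites appeared. Then infused once daily for three days with 0.5 mL RPMI-1640 or compound in RPMI-1640; vehicle control 1% (v/v) DMSO in RPMI-1640; chloroquine 15 mg/kg/day as positive control. Parasitemia by Giemsa films; five mice per group.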

[9] = test system: Plasmodium berghei; experiment: Antiplasmodial activity against Plasmodium berghei infected in BALB/c mouse assessed as reduction in parasitemia at 15 mg/kg infused once daily for 4 days measured after 4 days by YOYO-1 staining based flow cytometry relative to control; design: scale not given: the % may be the effect or the level left
[10] = test system: Plasmodium falciparum; experiment: Antiplasmodial activity against Plasmodium falciparum assessed as inhibition of merozoite invasion of RBCs at 20 uM after 48 hrs by SYBR green 1 fluorescence-based flow cytometry; format: functional, organism-based
Method in brief: (§3)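 Sorbitol-synchronized ring-stage P. falciparum set to 5% parasitemia and 0.5% hematocrit, then treated for 48 h. An equal volume of RPMI-1640 with 0.2 µL/mL stock SYBR-Green was added for 1 h in the dark before flow cytometry (~200,000 events). Quadrant counts of parasitized, non-parasitized and small DNA-containing events were taken relative to total erythrocytes.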

[11] = test system: Plasmodium falciparum; experiment: Antiplasmodial activity against Plasmodium falciparum assessed as inhibition of merozoite invasion of RBCs at 0.2 mg/ml after 48 hrs by SYBR green 1 fluorescence-based flow cytometry; format: functional, organism-based; method in brief: as §3
[12] = test system: Plasmodium falciparum; experiment: Antiplasmodial activity against Plasmodium falciparum 3D7 assessed as reduction in parasitemia measured between day 1 and day 2 relative to control; format: functional, organism-based; method in brief: as §1
[13] = test system: Plasmodium berghei; experiment: Antiplasmodial activity against Plasmodium berghei infected in BALB/c mouse assessed as delay in onset of parasitemia at 60 ug/day infused once daily for 3 days by Giemsa staining relative to control; format: functional, organism-based; method in brief: as §2
[14] = test system: Plasmodium berghei; experiment: Antiplasmodial activity against Plasmodium berghei […] by SYBR green 1 assay; format: functional, organism-based
Method in brief: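 P. berghei blood from an infected mouse (5% parasitemia) obtained by cardiac puncture and washed 3 times in RPMI. Plated at 2% hematocrit in a two-fold compound gradient. Wells agitated at 24 h to release merozoites, then incubated a further 24 h. SYBR-Green I fluorescence read-out; IC50 from four independent determinations, mean ± SEM.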

[15] = test system: Plasmodium falciparum; experiment: Antiplasmodial activity against Plasmodium falciparum assessed as inhibition of merozoite invasion of RBCs at 1 uM after 48 hrs by SYBR green 1 fluorescence-based flow cytometry; format: functional, organism-based; method in brief: as §3

Row | IC50 [2] | SMILES | IC50 [1] | Ratio IC50 [3] | also measured
1 | 0.002 µM | C[n+]1ccn(CCCCCCCCCCCCCCCn2cc[n+](C)c2)c1.[I-].[I-] | 1.2 µM | 600 | 
2 | 11.2 µM | C[n+]1ccn(-c2ccc(-n3cc[n+](C)c3)cc2)c1.[I-].[I-] |  | 28 | 
3 | 4.7 µM | C[n+]1ccn(CCCCCCCCn2cc[n+](C)c2)c1.[I-].[I-] |  | 96 | 
4 | 19 µM | Cl.Cl.c1ncn(CCCCCCCCCCCCn2cncn2)n1 | 11.7 µM | 0.6 | 
5 | 0.008 µM | C[n+]1cnn(CCCCCCCCCCCCn2c[n+](C)cn2)c1.[I-].[I-] | 52 µM | 6500 | Activity [4]: 50%; inhibition [5]: Active; Activity [6]: Active; Activity [7]: inactive; Activity [8]: Active; Activity [9]: 75%; inhibition [10]: inactive
6 | 4.1 µM | Cl.Cl.c1cn(CCCCCCCCCCCCn2ccnc2)cn1 | 1.4 µM | 0.3 | 
7 | 0.0008 µM | CCC[n+]1ccn(CCCCCCCCCCCCn2cc[n+](CCC)c2)c1.[I-].[I-] | 78 µM | 97500 | 
8 | 4.9 µM | Cl.Cl.c1cn(CCCOc2ccc(OCCCn3ccnc3)cc2)cn1 | 50 µM | 10 | 
9 | 1070 µM | Cl.Cl.c1cn(CCCCn2ccnc2)cn1 | 1900 µM | 1.8 | 
10 |  | O=S(=O)(O)OC[C@H]1O[C@@H]2O[C@H]3[C@H](O)[C@@H](O)[C@@H](O[C@H]4[C@H](O)[C@@H](O)[C@@H](O[C@H]5[C@H](O)[C@@H](O)[C@@H](O[C@H]6[C@H](O)[C@@H](O)[C@@H](O[C@H]7[C@H](O)[C@@H](O)[C@@H](O[C@H]8[C@H](O)[C@@H](O)[C@@H](O[C@H]1[C@H](O)[C@H]2O)O[C@@H]8COS(=O)(=O)O)O[C@@H]7COS(=O)(=O)O)O[C@@H]6COS(=O)(=O)O)O[C@@H]5COS(=O)(=O)O)O[C@@H]4COS(=O)(=O)O)O[C@@H]3COS(=O)(=O)O |  |  | inhibition [11]: Active; Activity [12]: Active
11 | 67 µM | C[n+]1ccn(CCCCn2cc[n+](C)c2)c1.[I-].[I-] |  | 1.8 | 
12 | 90 µM | Cl.Cl.c1cn(CCCCCCn2ccnc2)cn1 | 899 µM | 10 | 
13 | 0.007 µM | C[n+]1ccn(CCCCCCCCCCCCCn2cc[n+](C)c2)c1.[I-].[I-] | 51 µM | 7286 | Activity [13]: Active
14 | 93 µM | c1cn(-c2ccc(-n3ccnc3)cc2)cn1 | 1110 µM | 12 | 
15 | 0.65 µM | c1cn(CCCCCCCCCCCCCCCCn2ccnc2)cn1 | 1.3 µM | 2 | 
16 | 0.045 µM | C[n+]1ccn(CCCOc2ccc(OCCCn3cc[n+](C)c3)cc2)c1.[I-].[I-] |  | 2511 | IC50 [14]: 0.046 µM
17 | 0.0061 µM | C[n+]1ccn(CCCCCCCCCCCn2cc[n+](C)c2)c1.[I-].[I-] | 42 µM | 6885 | IC50 [14]: 0.05 µM
18 | 0.006 µM | C[n+]1ccn(CCCCCCCCCCCCn2cc[n+](C)c2)c1.[I-].[I-] | 26 µM | 4333 | inhibition [5]: Active; inhibition [10]: inactive
19 | 0.0005 µM | C[n+]1ccn(CCCCCCCCCCCCCCCCn2cc[n+](C)c2)c1.[I-].[I-] | 2.7 µM | 5400 | 
20 | 6 µM | Cl.Cl.c1cn(CCCCCCCCn2ccnc2)cn1 | 140 µM | 23 | 
21 | 0.022 µM | [Br-].[Br-].c1ccc(C[n+]2ccn(-c3ccc(-c4ccc(-n5cc[n+](Cc6ccccc6)c5)cc4)cc3)c2)cc1 | 12.1 µM | 550 | 

Row | IC50 [2] | SMILES | IC50 [1] | Ratio IC50 [3] | also measured
22 | 0.56 µM | Cl.Cl.c1cn(CCCCCCCCCCCCCn2ccnc2)cn1 | 3 µM | 5.4 | 
23 | 0.0032 µM | C[n+]1ccn(CCCCCCCCCCCCCCn2cc[n+](C)c2)c1.[I-].[I-] | 11 µM | 3438 | 
24 | 0.0009 µM | C[n+]1ccn(CCCCCCCCCCCCCCCCCCn2cc[n+](C)c2)c1.[I-].[I-] | 1.4 µM | 1556 | 
25 | 0.012 µM | CC[n+]1ccn(CCCCCCCCCCCCn2cc[n+](CC)c2)c1.[I-].[I-] | 34 µM | 2833 | IC50 [14]: 0.12 µM
26 | 9.2 µM | Cl.Cl.c1cn(CCCCCCCCCCn2ccnc2)cn1 | 15 µM | 1.6 | 
27 | 0.07 µM | C[n+]1cn(-c2ccc(-c3ccc(-n4c[n+](C)c5ccccc54)cc3)cc2)c2ccccc21.[I-].[I-] | 98 µM | 1400 | 
28 | 2.6 µM | C[n+]1ccn(CCCCCCn2cc[n+](C)c2)c1.[I-].[I-] |  | 56 | 
29 | 1.6 µM | Cl.Cl.c1cn(CCCCCCCCCCCCCCn2ccnc2)cn1 | 4.4 µM | 2.8 | 
30 | 2.5 µM | c1cn(CCCCCCCCCCCCCCCCCCCCn2ccnc2)cn1 | 8 µM | 3.2 | 
31 | 0.4 µM | c1cn(CCCCCCCCCCCCCCCCCCn2ccnc2)cn1 | 1.2 µM | 3 | 
32 | 1.7 µM | c1cn(Cc2ccc(-c3ccc(Cn4ccnc4)cc3)cc2)cn1 | 65 µM | 38 | 
33 |  | CCN(CC)CCCC(C)Nc1ccnc2cc(Cl)ccc12 (stereo unspecified) |  |  | inhibition [15]: Active; Activity [12]: Active
34 | 1.9 µM | c1cn(CCCCCCCCCCCn2ccnc2)cn1 | 20 µM | 11 | 
35 | 0.009 µM | C[n+]1ccn(-c2ccc(-c3ccc(-n4cc[n+](C)c4)cc3)cc2)c1.[I-].[I-] | 9 µM | 1000 | 
36 | 3.1 µM | c1cn(-c2ccc(-c3ccc(-n4ccnc4)cc3)cc2)cn1 | 27 µM | 9 | 
37 | 0.93 µM | Cl.Cl.c1cn(CCCCCCCCCCCCCCCn2ccnc2)cn1 | 2.8 µM | 3 | 
38 | 0.18 µM | C[n+]1ccn(Cc2ccc(-c3ccc(Cn4cc[n+](C)c4)cc3)cc2)c1.[I-].[I-] |  | 694 | 
39 | 0.0021 µM | C[n+]1ccn(CCCCCCCCCCCCCCCCCCCCn2cc[n+](C)c2)c1.[I-].[I-] | 1.4 µM | 667 | 
40 |  | O=C(Cn1cc[n+](CC(=O)c2ccc(Cl)cc2)c1)c1ccc(Cl)cc1 |  |  | IC50 [14]: 4.2 µM; inhibition [5]: Active; inhibition [10]: inactive
41 | 0.082 µM | C[n+]1ccn(CCCCCCCCCCn2cc[n+](C)c2)c1.[I-].[I-] | 57 µM | 695 | 

Row | SMILES | IC50 [2] | IC50 [1] | Ratio IC50 [3] | also measured
42 | O=[N+]([O-])c1ccc(C[n+]2ccn(-c3ccc(-c4ccc(-n5cc[n+](Cc6ccc([N+](=O)[O-])cc6)c5)cc4)cc3)c2)cc1.[Br-].[Br-] | 0.023 µM | 14 µM | 609 | 
